Published values gathered from unrelated publications.
Compare with care: the assays were run in different laboratories.
Target: Phosphorylase b kinase gamma catalytic chain, skeletal muscle/heart isoform (PHKG1, Homo sapiens, UniProt Q16816)

SMILES | read-out | technique | concentration | remaining binding [%]
C[C@H]1CCN(c2nccc(-c3cnn4ncccc34)n2)C1 | binding | – | 1 µM | 100
O=C(c1ccc(Nc2ncc(Cl)c(-c3cc4ccccc4s3)n2)cc1)N1CCC(N2CCCC2)CC1 | binding | competition with immobilised ligand | 1 µM | 54
CO[C@H]1CC[C@H](CNc2ccc(S(=O)(=O)NC(=O)c3ccc(N4CCN(CC5=C(c6ccc(Cl)cc6)CC(C)(C)CC5)CC4)cc3Oc3cnc4[nH]ccc4c3)cc2[N+](=O)[O-])CC1 | cell-free assay | competition with immobilised ligand | 1 µM | 100
N[C@H]1CCN(c2nccc(-c3cnn4ncccc34)n2)C1 | binding | – | 1 µM | 84
CCN1CCN(Cc2ccc(C(=O)Nc3ccc(C)c(Oc4ccc5c(c4)CC(=O)N5)c3)cc2C(F)(F)F)CC1 | binding | competition with immobilised ligand | 1 µM | 100
C[C@@H](c1ccc(-n2cnc3c(N)ncnc32)cc1)N1CCc2nn(C)c(Cc3ccccc3)c2C1=O | binding | competition with immobilised ligand | 0.1 µM | 90
COc1ccc2cc(OCC3(C(=O)O)CN(C(=O)c4ccc(F)cc4)C3)ccc2c1 | cell-free assay | competition with immobilised ligand | 1 µM | 100
O=C(c1ccc(Nc2nccc(-c3cc4ccccc4s3)n2)cc1)N1CCC(N2CCCC2)CC1 | binding | competition with immobilised ligand | 1 µM | 96
O=C(NCC1CCOCC1)c1n[nH]cc1NC(=O)c1c(F)cccc1F | binding | competition with immobilised ligand | 1 µM | 100
F[C@@H]1CCN(c2nccc(-c3cnn4ncccc34)n2)C1 | binding | – | 1 µM | 100
CNC(=O)[C@@H]1CC[C@@H](n2c(-c3ccc4cnccc4c3)nc3ccc(C(=O)NCc4cccc(C(N)=O)c4)cc32)C1 | binding | competition with immobilised ligand | 1 µM | 100
CCC(=N\O)/C(C)=C/c1ccc(F)cc1 | cell-free assay | competition with immobilised ligand | 1 µM | 100
FC(F)(F)Oc1cccc(-c2cnc3ccc(-c4ccncc4)nn23)c1 | cell-free assay | competition with immobilised ligand | 5 µM | 43
Nc1ncc2c(n1)-c1c([nH]c3ccc(C#CC4CC4)cc13)CCCC2 | binding | competition with immobilised ligand | 1 µM | 93
COc1ccnn2ncc(-c3ccnc(N(C)C)n3)c12 | binding | – | 1 µM | 100
CC1=C(C#N)C(c2ccc3c(c2)c(NC(=O)c2ccccc2C)nn3C)C(C#N)=C(C)N1 | cell-free assay | competition with immobilised ligand | 1 µM | 91
CN(C)c1nccc(-c2cnc3ncccn23)n1 | binding | – | 1 µM | 100
O=C(O)[C@H]1[C@H](Cn2nnc3ccccc3c2=O)CC[C@@H]1C(=O)c1ccc(OCCC2CCOCC2)cc1 | cell-free assay | competition with immobilised ligand | 1 µM | 74
c1cnn2ncc(-c3ccnc(N4CCC45COC5)n3)c2c1 | binding | – | 1 µM | 85
CC(=O)c1c(NS(C)(=O)=O)c2cc(-c3ccc(Cl)cc3)c(-c3ccc(Cl)cc3Cl)nc2n(C)c1=O | cell-free assay | competition with immobilised ligand | 1 µM | 94
CC1CCCN1c1nccc(-c2cnn3ncccc23)n1 (stereo not shown) | binding | – | 1 µM | 100
O=C(NCCCN1CCOCC1)c1ccc(Nc2ncc(Cl)c(-c3ccc(Cl)s3)n2)cc1 | binding | competition with immobilised ligand | 1 µM | 56
